Measured values taken from ChEMBL document CHEMBL1250434, “A novel achiral seco-cyclopropylpyrido[e]indolone (CPyI) analog of CC-1065 and the duocarmycins: synthesis, DNA interactions, in vivo anticancer and anti-parasitic evaluation” (Bioorg Med Chem, 2010).

Experiments:
A549 = assay: Cytotoxicity against human A549 cells after 48 hrs by sulforhodamine B assay; format: functional; details: A549, 48 h, read-out: pLC50 (the source's name) (converted)
Summary of the method: (§1)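 NCI human cancer cell line panel. Continuous 48 h drug exposure, viability by sulforhodamine B. GI50, TGI and LC50 derived from dose–response curves.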

CCRF-CEM = assay: Cytotoxicity against human CCRF-CEM cells after 48 hrs by sulforhodamine B assay; format: functional; details: read-out: pLC50 (the source's name) (converted); summary of the method: as §1
Nucleic Acid = assay: Binding affinity to pUC18 DNA assessed as DNA alkylating activity after 5 hrs by thermal cleavage assay; format: nucleic-acid assay; details: Escherichia coli
Summary of the method: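 PCR probe from the 749–956 region of pUC18. DNA precipitated and lyophilised, then heated at 90 °C for 30 min in sodium citrate buffer (pH 7.2) to cleave at alkylated adenines. Fragments resolved by electrophoresis.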

L1210 [1] = assay: Cytotoxicity against mouse L1210 cells after 3 days by MTT assay; format: functional, cell-based; details: L1210, 72 h
Summary of the method: (§2)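 Murine tumour cells under continuous drug exposure for 3 days. Growth inhibition measured by MTT assay. IC50 is the concentration inhibiting growth by 50%.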

[2] = Cytotoxicity against mouse B16F0 cells after 3 days by MTT assay; format: functional, cell-based; details: B16F0, 72 h; summary of the method: as §2
L1210 [3] = assay: Selectivity ratio of IC50 for mouse L1210 cells to IC50 for mouse B16F0 cells; format: functional
EKVX = assay: Cytotoxicity against human EKVX cells after 48 hrs by sulforhodamine B assay; format: functional; details: read-out: pLC50 (the source's name) (converted); summary of the method: as §1
HOP-62 = assay: Cytotoxicity against human HOP62 cells after 48 hrs by sulforhodamine B assay; format: functional; details: HOP-62, 48 h, read-out: pLC50 (the source's name) (converted); summary of the method: as §1
HOP-92 = assay: Cytotoxicity against human HOP92 cells after 48 hrs by sulforhodamine B assay; format: functional; details: HOP-92, 48 h, read-out: pLC50 (the source's name) (converted); summary of the method: as §1
NCI-H23 = assay: Cytotoxicity against human NCI-H23 cells after 48 hrs by sulforhodamine B assay; format: functional; details: NCI-H23, 48 h, read-out: pLC50 (the source's name) (converted); summary of the method: as §1
NCI-H322M = assay: Cytotoxicity against human NCI-H322M cells after 48 hrs by sulforhodamine B assay; format: functional; details: read-out: pLC50 (the source's name) (converted); summary of the method: as §1
NCI-H460 = assay: Cytotoxicity against human NCI-H460 cells after 48 hrs by sulforhodamine B assay; format: functional; details: NCI-H460, 48 h, read-out: pLC50 (the source's name) (converted); summary of the method: as §1
NCI-H522 = assay: Cytotoxicity against human NCI-H522 cells after 48 hrs by sulforhodamine B assay; format: functional; details: NCI-H522, 48 h, read-out: pLC50 (the source's name) (converted); summary of the method: as §1
COLO 205 = assay: Cytotoxicity against human COLO205 cells after 48 hrs by sulforhodamine B assay; format: functional; details: COLO 205, 48 h, read-out: pLC50 (the source's name) (converted); summary of the method: as §1
HCT-15 = assay: Cytotoxicity against human HCT15 cells after 48 hrs by sulforhodamine B assay; format: functional; details: HCT-15, 48 h, read-out: pLC50 (the source's name) (converted); summary of the method: as §1
HT-29 = assay: Cytotoxicity against human HT-29 cells after 48 hrs by sulforhodamine B assay; format: functional; details: HT-29, 48 h, read-out: pLC50 (the source's name) (converted); summary of the method: as §1
KM12 = assay: Cytotoxicity against human KM12 cells after 48 hrs by sulforhodamine B assay; format: functional; details: KM12, 48 h, read-out: pLC50 (the source's name) (converted); summary of the method: as §1
SW-620 = assay: Cytotoxicity against human SW620 cells after 48 hrs by sulforhodamine B assay; format: functional; details: SW-620, 48 h, read-out: pLC50 (the source's name) (converted); summary of the method: as §1
SF-268 = assay: Cytotoxicity against human SF268 cells after 48 hrs by sulforhodamine B assay; format: functional; details: SF-268, 48 h, read-out: pLC50 (the source's name) (converted); summary of the method: as §1
SF-295 = assay: Cytotoxicity against human SF295 cells after 48 hrs by sulforhodamine B assay; format: functional; details: SF-295, 48 h, read-out: pLC50 (the source's name) (converted); summary of the method: as §1
SF-539 = assay: Cytotoxicity against human SF539 cells after 48 hrs by sulforhodamine B assay; format: functional; details: SF-539, 48 h, read-out: pLC50 (the source's name) (converted); summary of the method: as §1
SNB-19 = assay: Cytotoxicity against human SNB19 cells after 48 hrs by sulforhodamine B assay; format: functional; details: SNB-19, 48 h, read-out: pLC50 (the source's name) (converted); summary of the method: as §1
SNB-75 = assay: Cytotoxicity against human SNB75 cells after 48 hrs by sulforhodamine B assay; format: functional; details: SNB-75, 48 h, read-out: pLC50 (the source's name) (converted); summary of the method: as §1
M14 = assay: Cytotoxicity against human M14 cells after 48 hrs by sulforhodamine B assay; format: functional; details: M14, 48 h, read-out: pLC50 (the source's name) (converted); summary of the method: as §1

In the case of `COc1cc2cc(C(=O)Nc3cc(O)c4ncc(C)cc4c3CCCl)[nH]c2c(OC)c1OC`, the CC50 (A549) is reported as greater than 100 µM, the CC50 (CCRF-CEM) is reported as greater than 100 µM and the Activity (Nucleic Acid) is reported as “Dose-dependent effect”. The IC50 (L1210 [1]) was 0.00072 µM, the IC50 [2] was 0.0023 µM and the Ratio (L1210 [3]) was 10. The CC50 (EKVX) was 3.02 µM, the CC50 (HOP-62) was less than 0.01 µM and the CC50 (HOP-92) was 28.2 µM. For the same molecule, the CC50 (NCI-H23) was less than 0.01 µM, the CC50 (NCI-H322M) was 0.123 µM and the CC50 (NCI-H460) was 81.3 µM. For the same molecule, the CC50 (NCI-H522) was greater than 100 µM, the CC50 (COLO 205) was greater than 100 µM and the CC50 (HCT-15) was greater than 100 µM. For the same molecule, the CC50 (HT-29) was greater than 100 µM, the CC50 (KM12) was 0.191 µM and the CC50 (SW-620) was greater than 100 µM. The CC50 (SF-268) was greater than 100 µM, the CC50 (SF-295) was 20.9 µM and the CC50 (SF-539) was 0.151 µM. It also gave a CC50 (SNB-19) of 100 µM, a CC50 (SNB-75) of 0.0115 µM and a CC50 (M14) of less than 0.01 µM.
